In the library only some 2.2% were active in any assay of this set; here they are far more common.
EBI2 antag: antagonists of human EBI2 receptor; P32249; EBI2 beta-arrestin recruitment, luminescence, 7a,25-OHC stimulated; inhibition, % at 5 µM; 0.81% of 360,000 active; AID 651636; in the data active means inhibition above about 38%;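 further: enzyme fragment complementation signal reports receptor beta-arrestin coupling in cells; 0% = agonist plus DMSO wells and 100% = wells without agonist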
Target sequence (P32249 whole entry, looked up, the tested form may be a part): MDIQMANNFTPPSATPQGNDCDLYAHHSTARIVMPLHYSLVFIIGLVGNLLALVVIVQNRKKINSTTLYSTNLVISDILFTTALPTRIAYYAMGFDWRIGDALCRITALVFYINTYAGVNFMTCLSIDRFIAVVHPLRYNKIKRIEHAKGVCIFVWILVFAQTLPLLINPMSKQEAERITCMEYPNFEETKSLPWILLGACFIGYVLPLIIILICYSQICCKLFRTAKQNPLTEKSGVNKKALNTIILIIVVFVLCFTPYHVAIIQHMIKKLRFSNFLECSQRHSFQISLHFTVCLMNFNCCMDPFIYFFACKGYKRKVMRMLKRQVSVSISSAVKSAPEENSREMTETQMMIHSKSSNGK
CCR6 antagonist: CCR6 (human) receptor antagonism; P51684; CHO-K1 CCR6 PathHunter beta-arrestin, luminescence, CCL20-stimulated; inhibition, % at 20 µM; 0.49% of 340,000 active; AID 493098;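 active means compounds whose inhibition of the agonist-driven luminescence signal at 20 µM reaches about 50%, limit read from the data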;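 further: cells stimulated with CCL20 at 14 nM final; plate controls were DMSO with CCL20 for no effect and DMSO without agonist for full effect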
HTR2A ag: mouse HTR2A agonism via beta-arrestin recruitment; CHO-K1 mHTR2A beta-arrestin complementation, luminescence; percent of 30 µM serotonin response; activation, % at 7.6 µM; 0.66% of 360,000 active;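 active means activation above a run cutoff, the mean activation of all tested compounds plus 3 SD, cut at about 14% in these data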;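 further: 0% = plate median of compound wells and 100% = 30 µM serotonin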
APJ antagonist: APJ receptor antagonism; inhibition, % at 20 µM; 0.32% of 330,000 active; CHO-K1 APJ beta-arrestin complementation, luminescence; AID 2521; P35414;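 active means inhibition above about 40% at 20 µM, limit read from the data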;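 further: cells challenged with 10 nM apelin-13 agonist together with compound; plate controls were apelin-13 plus DMSO wells for no effect and DMSO wells lacking apelin-13 for full effect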
CXCR6 block: inhibitors of human CXCR6 receptor; CHO-K1 PathHunter CXCR6 beta-arrestin, luminescence; inhibition, % at 20 µM; 0.36% of 360,000 active; AID 602244; in the data active means inhibition above about 34%, passing the limit was not always enough;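 further: antagonist mode with CXCL16 agonist at 10 nM final; 0% = 10 nM CXCL16 with DMSO and 100% = unstimulated wells without agonist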
Target sequence (O00574 whole entry, looked up): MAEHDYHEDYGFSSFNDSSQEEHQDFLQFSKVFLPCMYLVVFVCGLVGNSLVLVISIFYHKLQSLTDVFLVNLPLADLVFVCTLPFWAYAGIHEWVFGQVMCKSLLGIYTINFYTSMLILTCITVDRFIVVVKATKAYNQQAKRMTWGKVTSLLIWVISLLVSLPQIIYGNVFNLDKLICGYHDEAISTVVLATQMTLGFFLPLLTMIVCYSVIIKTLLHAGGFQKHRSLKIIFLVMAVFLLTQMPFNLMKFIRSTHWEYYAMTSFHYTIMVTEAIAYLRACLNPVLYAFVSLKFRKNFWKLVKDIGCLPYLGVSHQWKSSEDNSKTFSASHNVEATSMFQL
APJ agonist: agonists of human APJ apelin receptor; P35414; CHO-K1 APJ PathHunter beta-arrestin, luminescence; 0% DMSO wells, 100% apelin; activation, % at 20 µM; 0.11% of 330,000 active; AID 2520;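 active means activation more than six SD over the plate average, tested at 20 µM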;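 further: 0% = DMSO alone and 100% = apelin-13 at 10 nM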
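Test system: CHO-K1 APJ beta-arrestin complementation cell line | Compound: Single test compound dose, 20 µM final, 1% DMSO | Incubation: Compound 90 min 25 °C, reagent 1 h | Measured by: beta-gal luminescence | Read-out basis: APJ–arrestin association signal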
EBI2 conf: EBI2 (human) antagonism, single concentration confirmation; shares compounds with EBI2 antag; EBI2 beta-arrestin luminescence, 7a,25-OHC antagonism; inhibition, % at 5 µM; 29% of 2,400 active;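 active means inhibition of at least 50%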
EBI2 ag: EBI2 agonism counter-screen. shares compounds with EBI2 antag. EBI2-expressing cells, agonist mode, luminescence, 60 min; 0% vehicle, 100% 7α,25-dihydroxycholesterol control. activation, % at 5 µM. 2,400 tested, under 10 active. AID 652000;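 active means activation of at least 50%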
bGal counter: beta-galactosidase inhibition counter-screen; shares compounds with EBI2 antag; purified beta-galactosidase, luminescent Galacton Star, 15 min; inhibition, % at 5 µM; 1% of 2,400 active; AID 652176;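 active means replicate-average signal at least 3 plate SD below neutral wells, shown as high inhibition, flagging enzyme-inhibiting false positives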;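 further: 0% = DMSO wells with enzyme and 100% = wells lacking enzyme; higher means stronger loss of beta-gal luminescence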
* = called active by the depositor; . = no result shown.

SMILES	EBI2 antag	CCR6 antagonist	HTR2A ag	APJ antagonist	CXCR6 block	APJ agonist	EBI2 conf	EBI2 ag	bGal counter
CCCCOCCCNC(=O)C[C@@H]1C[C@@]2(C(=O)OCC)CCCC=C2N(Cc2ccco2)C1=O	-1.7	.	0.1	.	0.1	.	.	.	.
Cc1ccc(NC(=O)c2sc(N)nc2-c2ccccc2)cc1C	14.4	-2.2	-5.6	-4.6	12.4	-1.0	.	.	.
Cc1ccc(NC(=O)C2CCCN(C(=O)Nc3ccc(F)cc3)C2)cc1 (stereo not given)	-0.4	25.0	0.0	11.7	-10.0	-0.3	.	.	.
CC(C)(C)NC(=O)c1cc([N+](=O)[O-])ccc1N1CCCCC1	57.4*	8.3	-1.0	.	-0.3	.	38.6	0.3	2.5
Cc1noc(C)c1COc1ccccc1C(=O)N1CCN(S(=O)(=O)c2ccc(C(C)C)cc2)CC1	-5.2	.	-2.6	.	-2.1	.	.	.	.
Cc1ccc(N2CCN(C(=O)c3cc(-c4ccc(F)cc4)[nH]c3C)CC2C)cc1 (stereo not given)	53.0*	-15.8	2.9	-22.5	7.8	-1.5	32.9	1.4	6.5
COc1cc2oc(=O)cc(CN(Cc3ccccc3)Cc3ccccc3)c2cc1Cl	45.1*	.	-0.9	.	11.7	.	37.9	-0.6	-1.8
CC1(C(=O)Nc2cccc(Oc3ccccc3)c2)CCN1Cc1cccc2c1OCO2 (stereo not given)	25.7	.	-8.2	.	3.8	.	.	.	.
NS(=O)(=O)c1ccc(CCNc2ccn3nc(-c4ccccc4)cc3n2)cc1	9.7	.	-4.5	.	-3.5	.	.	.	.
Cc1[nH]c2ccc(C(=O)N3CCN(c4ccccn4)CC3)cc2c1C	41.1*	13.1	-3.0	10.6	1.6	2.5	38.8	0.6	8.2
CCN1CCN(CC(O)COc2ccc3c(c2)CCC3)CC1 (stereo not given)	-4.8	-5.8	-2.7	6.2	-0.8	-2.5	.	.	.
O=C(c1ccc(Br)s1)N1CCN(C/C=C/c2ccccc2)CC1	42.8*	-1.6	2.0	-21.8	4.9	-0.6	15.7	-1.1	-5.3
COc1ccc(-c2nc3cc(C)c(Br)c(C)n3c2Cc2ccccc2C(F)(F)F)cc1OC	41.1*	.	0.1	.	1.2	.	38.6	-0.1	-15.3
COc1cccc(C(=O)c2c(-c3ccccc3)ncc3cc(OC)c(OC)cc23)c1	84.9*	27.4	1.7	.	3.0	.	55.6*	-0.1	-14.3
Cc1ccc(C2=CC(=O)C[C@H](c3ccc(F)cc3)C2)cc1	70.3*	25.5	-3.8	8.6	11.5	-3.5	36.5	1.5	6.5
C=C(C)C1Cc2c(C)nn(-c3cccc4ccccc34)c2C1 (stereo not given)	31.9*	9.8	7.6	16.6	-3.2	-1.8	41.4	-0.6	7.8
Nc1c(C(=O)c2ccccc2)sc(Nc2ccccc2)c1S(=O)(=O)c1ccccc1	45.6*	32.1	-8.0	-12.4	19.9	-2.9	50.4*	4.2	3.5
CCc1nc2ccc(C(=O)N(C)Cc3ccco3)cn2c1N(CC)C(=O)NCCc1ccccc1	-4.2	.	-0.4	.	0.3	.	.	.	.
O=C(CN1C(=O)c2ccccc2C1=O)C(O)CN1C(=O)c2ccccc2C1=O (stereo not given)	1.9	.	-4.2	.	-2.0	.	.	.	.
O=c1c2oc3ccccc3c2ncn1Cc1ccccc1Cl	4.8	-7.5	-3.2	9.7	-1.8	-6.4	.	.	.
COc1ccc(C(C(=O)NC(C)(C)C)n2c(=O)c(-c3ccccc3)nc3ccccc32)cc1 (stereo not given)	0.4	.	-0.1	.	.	.	.	.	.
CCOC(=O)CC1(C)Sc2ccccc2N1S(=O)(=O)c1ccc(C)cc1 (stereo not given)	12.9	.	-6.3	.	.	.	.	.	.
COc1ccccc1N1CCN(C(=O)c2cc(-c3ccc(F)cc3)[nH]c2C)CC1	95.3*	7.0	-10.4	-5.0	8.4	0.9	71.5*	-0.7	-6.0
CCOC(=O)N1CCN(C(=O)c2cc3c(s2)-c2c(C)cccc2OC3)CC1	90.8*	12.2	-4.8	16.1	-3.9	-2.0	87.1*	1.0	-6.2
O=C(/C=C/c1ccc2ccccc2n1)N1CCN(c2ccccc2)CC1	2.0	9.4	-2.0	-8.3	7.5	-2.0	.	.	.
SMILES	EBI2 antag	CCR6 antagonist	HTR2A ag	APJ antagonist	CXCR6 block	APJ agonist	EBI2 conf	EBI2 ag	bGal counter
OC[C@H]1O[C@@H](c2nc(-c3ccc(CN4CCOCC4)cc3)no2)[C@H](O)[C@@H](O)[C@H]1O	3.3	.	2.2	.	3.4	.	.	.	.
COc1ccc(NC(=O)Nc2ccc3c(c2)C(=O)N([C@H](C)CO)C[C@H](C)[C@@H](CN(C)S(=O)(=O)c2ccccc2)O3)cc1	-3.8	4.4	6.9	-1.3	2.1	-1.9	.	.	.
Cc1c(CN2CCC(CO)(Cc3cccc(C(F)(F)F)c3)CC2)c2ccccc2n1C	3.6	27.8	-8.2	8.7	-6.6	-3.9	.	.	.
COc1ccc(/C=C2\SC(=NCc3ccccc3)NC2=O)cc1	46.6*	10.2	-8.0	5.2	-7.9	-1.4	39.1	2.1	4.1
COc1ccc(Nc2c(C3CC3)nc3nc(C)cc(C)n23)cc1	-11.6	.	4.4	.	-4.7	.	.	.	.
CC1NC(=O)c2cc3ccccc3cc2-n2c1nc1ccccc1c2=O (stereo not given)	3.0	.	-4.3	.	-5.7	.	.	.	.
O=C(CN1CCN(C(=O)C2CCN(C(=O)/C=C/c3ccccc3)CC2)CC1)Nc1ccccc1Cl	87.6*	10.7	7.5	10.9	5.2	-0.1	56.3*	0.9	6.4
CCCc1ccc(OCC(O)CN2CCN(c3ccccc3)CC2)cc1 (stereo not given)	20.8	-1.5	8.9	8.4	-4.1	-1.9	.	.	.
COc1ccc(OCC(=O)N2CCN(S(=O)(=O)c3ccccc3[N+](=O)[O-])CC2)cc1	83.3*	10.9	-1.1	-0.5	-5.5	-1.0	60.6*	-0.5	-17.0
O=C(/C=C/c1ccc(Cl)cc1)N1CCN(CCN2C(=O)c3cccc4cccc(c34)C2=O)CC1	96.7*	18.6	1.6	.	0.4	.	80.8*	-0.5	-12.1
CCOC(=O)[C@]12CCCC=C1N(CCc1ccc(OC)c(OC)c1)C(=O)[C@H](CC(=O)N1CCCC1)C2	-3.5	.	-0.9	.	.	.	.	.	.
Cc1cccc(-c2ccc3[nH]c4c(c3c2)CCN2C[C@H]3[C@H](C)ON(C)[C@H]3C[C@@H]42)c1	-2.3	.	8.4	.	-4.2	.	.	.	.
CN1C(C(=O)NCc2cccc(Br)c2)CC2Cn3c(nc4cc(Cl)c(Cl)cc43)C21 (stereo not given)	0.3	13.4	3.3	15.0	-3.4	-2.1	.	.	.
Clc1cccc(Cc2c(C3CCCCC3)nc3c4ccccc4ccn23)c1	22.2	.	-6.5	.	9.7	.	.	.	.
O=C(c1ccc2ncsc2c1)N1CCN(c2ccccc2Cl)CC1	73.9*	-2.6	0.4	-2.0	0.0	-0.6	53.9*	0.7	1.1
Cc1nc(N2CCN(Cc3ccc4c(c3)OCO4)CC2)c2cc(-c3ccccc3)sc2n1	38.4*	14.3	-10.5	-10.9	12.4	-3.9	12.9	0.9	5.2
O=C(/C=C/c1ccccc1)N1CCN(CC(O)COc2ccccc2)CC1 (stereo not given)	82.1*	2.9	-5.0	2.6	7.2	-5.1	54.5*	-1.5	-10.1
